Data published in ChEMBL document CHEMBL1122969, “Spiro[4.5] and spiro[4.6] carboxylic acids: cyclic analogues of valproic acid. Synthesis and anticonvulsant evaluation” (J Med Chem, 1985).

Key:
[1] = tested on: Mus musculus; assay: Anticonvulsant activity against Subcutaneous pentylenetetrazole test at dose 300 mg/kg at 4 hr; format: functional
Outline: (§1)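 Phase I mouse screen. Compound was suspended in 30% polyethylene glycol 400 and given by intraperitoneal injection at 30, 100, 300 or 600 mg/kg. Testing was at 30 min and 4 h (maximal electroshock or subcutaneous pentylenetetrazol), with rotorod toxicity scored alongside. Scored as animals protected/tested; toxicity was flagged at the 0.5 h or 4 h check.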

[2] = tested on: Mus musculus; assay: Anticonvulsant activity against Maximal electroshock seizure at dose 600 mg/kg at 0.5 hr; format: functional; outline: as §1
[3] = tested on: Mus musculus; assay: Anticonvulsant activity against neurologic toxicity test at dose 300 mg/kg at 0.5 hr; format: organism-based; set-up: dose 300 mg/kg; conditions: in vivo
Outline: (§2)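 Mice got the compound as a suspension in 30% polyethylene glycol 400 by ip injection (30, 100, 300, 600 mg/kg) 30 min or 4 h before the rotorod neurological toxicity test. The value is the number of animals showing toxicity over the number tested.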

[4] = tested on: Mus musculus; assay: Anticonvulsant activity against Maximal electroshock seizure at dose 600 mg/kg at 4 hr; format: functional; outline: as §1
[5] = tested on: Mus musculus; assay: Anticonvulsant activity against Subcutaneous pentylenetetrazole test at dose 300 mg/kg at 0.5 hr; format: functional; outline: as §1
[6] = tested on: Mus musculus; assay: Anticonvulsant activity against neurologic toxicity test at dose 600 mg/kg at 0.5 hr; format: organism-based; set-up: dose 600 mg/kg; conditions: in vivo; outline: as §2
[7] = tested on: Mus musculus; assay: Anticonvulsant activity against Subcutaneous pentylenetetrazole test at dose 600 mg/kg at 4 hr; format: functional; outline: as §1
[8] = tested on: Mus musculus; assay: Anticonvulsant activity against Maximal electroshock seizure at dose 300 mg/kg at 4 hr; toxic; format: ADME, organism-based; set-up: dose 300 mg/kg; conditions: in vivo; outline: as §1
[9] = tested on: Mus musculus; assay: Anticonvulsant activity against neurologic toxicity test at dose 600 mg/kg at 4 hr; format: organism-based; set-up: dose 600 mg/kg; conditions: in vivo; outline: as §2
[10] = tested on: Mus musculus; assay: Anticonvulsant activity against Subcutaneous pentylenetetrazole test at dose 600 mg/kg at 0.5 hr; format: functional; outline: as §1
[11] = tested on: Mus musculus; assay: Anticonvulsant activity against Maximal electroshock seizure at dose 300 mg/kg at 0.5 hr; toxic; format: ADME, organism-based; set-up: dose 300 mg/kg; conditions: in vivo; outline: as §1
[12] = tested on: Mus musculus; assay: Anticonvulsant activity against neurologic toxicity test at dose 300 mg/kg at 4 hr; format: organism-based; set-up: dose 300 mg/kg; conditions: in vivo; outline: as §2
[13] = tested on: Mus musculus; assay: Anticonvulsant activity against Maximal electroshock seizure at dose 300 mg/kg at 4 hr; format: functional; outline: as §1
[14] = tested on: Mus musculus; assay: Anticonvulsant activity against Maximal electroshock seizure at dose 300 mg/kg at 0.5 hr; format: functional; outline: as §1
[15] = tested on: Mus musculus; assay: Anticonvulsant activity against Bicucullin (3.75 mg/kg) induced tonic seizure at dose 400 mg/kg subcutaneously at pretreatment time of 15 min.; format: functional; conditions: route subcutaneous
Outline: (§3)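 CF1 mice (Sprague–Dawley) were given the compound sc in 30% polyethylene glycol 400, with vehicle-injected controls. After the stated pretreatment interval, at the time of peak effect, bicuculline 3.75 mg/kg was injected sc; this dose gives clonic and tonic seizures and death in all controls. Clonic seizure = at least one 5-s clonic spasm episode. Tonic seizure = hindlimb flexion then extension. Scored as mice protected/tested plus mean ± SD onset, minutes.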

[16] = tested on: Mus musculus; assay: Phase V qualification against antipicrotoxin activity administered subcutaneously at 3.2 mg/kg; format: functional; conditions: sc, route subcutaneous
[17] = tested on: Mus musculus; assay: Anticonvulsant activity against Bicucullin (3.75 mg/kg) induced tonic seizure at dose 360 mg/kg subcutaneously at pretreatment time of 15 min.; format: functional; conditions: route subcutaneous; outline: as §3
[18] = tested on: Mus musculus; assay: Anticonvulsant activity against Bicucullin (3.75 mg/kg) induced clonic seizure at dose 360 mg/kg subcutaneously at pretreatment time of 15 min.; format: functional; conditions: route subcutaneous; outline: as §3
[19] = tested on: Mus musculus; assay: Anticonvulsant activity against Bicucullin (3.75 mg/kg) induced clonic seizure at dose 400 mg/kg subcutaneously at pretreatment time of 15 min.; format: functional; conditions: route subcutaneous; outline: as §3
[20] = tested on: Mus musculus; assay: Anticonvulsant activity against Bicucullin (3.75 mg/kg) induced death at dose 400 mg/kg subcutaneously at pretreatment time of 15 min.; format: ADME, organism-based; set-up: dose 400 mg/kg, route subcutaneous; conditions: in vivo, sc
[21] = tested on: Mus musculus; assay: Anticonvulsant activity against picrotoxin (4.0 mg/kg) induced clonic seizures at 400 mg/kg subcutaneous dose 15 min pretreatment; format: functional
[22] = organism: Mus musculus; assay: animal or person; conditions: sc
[23] = Phase II qualification against neurotoxicity administered subcutaneously was reported.; format: toxicity, organism-based; conditions: mouse, in vivo, sc
Outline: (§4)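 Mice were used. scMet ED50 and rotorod TD50 came from groups of 6–12 mice dosed over a range until at least three points fell within 10–90% protection or minimal neurotoxicity. Both were read at the time of peak effect, 0.5 h. ED50, TD50 and 95% confidence intervals were obtained from a plot by the Litchfield–Wilcoxon method. PI = TD50/ED50.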

[24] = tested on: Mus musculus; assay: Anticonvulsant activity against Bicucullin (3.75 mg/kg) induced clonic seizure at dose 150 mg/kg subcutaneously at pretreatment time of 30 min.; format: functional; conditions: route subcutaneous; outline: as §3
[25] = tested on: Mus musculus; assay: Anticonvulsant activity against Bicucullin (3.75 mg/kg) induced tonic seizure at dose 150 mg/kg subcutaneously at pretreatment time of 15 min.; format: functional; conditions: route subcutaneous; outline: as §3
[26] = tested on: Mus musculus; assay: Anticonvulsant activity against Bicucullin (3.75 mg/kg) induced clonic seizure at dose 150 mg/kg subcutaneously at pretreatment time of 15 min.; format: functional; conditions: route subcutaneous; outline: as §3
[27] = Protective index is the ratio of TD50 to that of ED50; format: ADME; conditions: read-out: Protective index; outline: as §4
[28] = tested on: Mus musculus; assay: Anticonvulsant activity against Bicucullin (3.75 mg/kg) induced tonic seizure at dose 150 mg/kg subcutaneously at pretreatment time of 30 min.; format: functional; conditions: route subcutaneous; outline: as §3
[29] = tested on: Mus musculus; assay: Anticonvulsant activity against Bicucullin (3.75 mg/kg) induced death at dose 150 mg/kg subcutaneously at pretreatment time of 15 min.; format: ADME, organism-based; set-up: dose 150 mg/kg, route subcutaneous; conditions: in vivo, sc
[30] = Phase V qualification against neurotoxicity administered subcutaneously at a dose (3.2 mg/kg) was reported.; format: toxicity, organism-based; conditions: mouse, in vivo, sc
[31] = tested on: Mus musculus; assay: Phase II qualification against administered subcutaneously was reported.; format: functional; conditions: sc; outline: as §4
[32] = tested on: Mus musculus; assay: Anticonvulsant activity against Bicucullin (3.75 mg/kg) induced death at dose 150 mg/kg subcutaneously at pretreatment time of 30 min.; format: ADME, organism-based; set-up: dose 150 mg/kg, route subcutaneous; conditions: in vivo, sc
[33] = tested on: Mus musculus; assay: Anticonvulsant activity against picrotoxin (4.0 mg/kg) induced clonic seizures at 180 mg/kg subcutaneous dose 15 min pretreatment; format: functional
[34] = tested on: Mus musculus; assay: Anticonvulsant activity against Bicucullin (3.75 mg/kg) induced death at dose 300 mg/kg subcutaneously at pretreatment time of 30 min.; format: ADME, organism-based; set-up: dose 300 mg/kg, route subcutaneous; conditions: in vivo, sc
[35] = tested on: Mus musculus; assay: Anticonvulsant activity against Bicucullin (3.75 mg/kg) induced tonic seizure at dose 300 mg/kg subcutaneously at pretreatment time of 30 min.; format: functional; conditions: route subcutaneous; outline: as §3
[36] = tested on: Mus musculus; assay: Anticonvulsant activity against Bicucullin (3.75 mg/kg) induced clonic seizure at dose 300 mg/kg subcutaneously at pretreatment time of 30 min.; format: functional; conditions: route subcutaneous; outline: as §3
[37] = tested on: Mus musculus; assay: Anticonvulsant activity against Bicucullin (3.75 mg/kg) induced clonic seizure at dose 200 mg/kg subcutaneously at pretreatment time of 30 min.; format: functional; conditions: route subcutaneous; outline: as §3
[38] = tested on: Mus musculus; assay: Anticonvulsant activity against Bicucullin (3.75 mg/kg) induced tonic seizure at dose 200 mg/kg subcutaneously at pretreatment time of 15 min.; format: functional; conditions: route subcutaneous, in the assay text read “pretreatment time of 30 min” for “pretreatment time of 15 min”; outline: as §3
[39] = tested on: Mus musculus; assay: Anticonvulsant activity against Bicucullin (3.75 mg/kg) induced death at dose 200 mg/kg subcutaneously at pretreatment time of 30 min.; format: ADME, organism-based; set-up: dose 200 mg/kg, route subcutaneous; conditions: in vivo, sc

O=C(O)CC1CCC2(CCCCCC2)C1 (stereo unspecified)
No. protected/tested [1]: 0 | No. protected/tested [2]: 1 | No. toxicity/tested [3]: 3 | No. protected/tested [4]: 0 | No. protected/tested [5]: 1 | No. toxicity/tested [6]: 4 | No. protected/tested [7]: 1 | No. protected/tested [8]: 0 | No. toxicity/tested [9]: 0 | No. protected/tested [10]: 1 | No. protected/tested [11]: 1 | No. toxicity/tested [12]: 0

O=C(O)C1(C(=O)O)CCC2(CCCCC2)C1
No. protected/tested [1]: 0 | No. protected/tested [2]: 0 | No. toxicity/tested [3]: 0 | No. protected/tested [4]: 0 | No. protected/tested [13]: 0 | No. protected/tested [5]: 0 | No. protected/tested [14]: 0 | No. toxicity/tested [6]: 0 | No. protected/tested [7]: 0 | No. toxicity/tested [9]: 2 | No. protected/tested [10]: 1 | No. toxicity/tested [12]: 0

CCCC(CCC)C(=O)O [VALPROIC ACID]
Average onset [15]: 17 min | ED50 [16]: 387 mg/kg | Average onset [17]: 11 min | Average onset [18]: 9 min | Average onset [19]: 15 min | Average onset [20]: 18 min | Average onset [21]: 16 min | ED50 [22]: 149 mg/kg

O=C(O)C1CCC2(CCCCCC2)C1 (stereo unspecified)
No. protected/tested [1]: 0 | TD50 [23]: 193 mg/kg | Average onset [24]: 8 min | Average onset [25]: 10 min | ED50 [16]: 167 mg/kg | Average onset [26]: 7 min | selectivity ratio [27]: 2.3 | No. protected/tested [2]: 0 | No. toxicity/tested [3]: 1 | No. protected/tested [4]: 0 | No. protected/tested [13]: 0 | Average onset [28]: 13 min | Average onset [29]: 10 min | No. protected/tested [5]: 1 | No. toxicity/tested [6]: 4 | TD50 [30]: 193 mg/kg | No. protected/tested [7]: 1 | No. toxicity/tested [9]: 1 | No. protected/tested [10]: 1 | No. protected/tested [11]: 1 | ED50 [31]: 83 mg/kg | No. toxicity/tested [12]: 0 | Average onset [32]: 14 min | Average onset [33]: 21 min

O=C(O)C1(C(=O)O)CCC2(CCCCCC2)C1
No. protected/tested [1]: 0 | TD50 [23]: 275 mg/kg | selectivity ratio [27]: 1.4 | No. protected/tested [2]: 0 | No. toxicity/tested [3]: 0 | No. protected/tested [4]: 0 | No. protected/tested [5]: 1 | No. protected/tested [14]: 0 | Average onset [34]: 13 min | No. toxicity/tested [6]: 3 | Average onset [35]: 12 min | No. protected/tested [7]: 0 | Average onset [36]: 9 min | No. protected/tested [8]: 0 | No. toxicity/tested [9]: 2 | No. protected/tested [10]: 1 | ED50 [31]: 194 mg/kg | No. toxicity/tested [12]: 0

O=C(O)C1CCC2(CCCCC2)C1 (stereo unspecified)
Average onset [37]: 8 min | No. protected/tested [1]: 0 | No. protected/tested [2]: 0 | No. toxicity/tested [3]: 3 | No. protected/tested [4]: 0 | No. protected/tested [13]: 0 | No. protected/tested [5]: 1 | No. toxicity/tested [6]: 4 | Average onset [38]: 11 min | No. protected/tested [7]: 0 | Average onset [39]: 12 min | No. toxicity/tested [9]: 0 | No. protected/tested [10]: 1 | No. protected/tested [11]: 1 | No. toxicity/tested [12]: 0

O=C([O-])C1CCC2(CCCCCC2)C1.[Na+] (stereo unspecified)
No. protected/tested [1]: 0 | No. protected/tested [2]: 0 | No. toxicity/tested [3]: 0 | No. protected/tested [4]: 0 | No. protected/tested [13]: 0 | No. protected/tested [5]: 0 | No. protected/tested [14]: 0 | No. toxicity/tested [6]: 4 | No. protected/tested [7]: 0 | No. toxicity/tested [9]: 2 | No. protected/tested [10]: 1 | No. toxicity/tested [12]: 0
